# LANA-H2B inh = blocks KSHV LANA binding to histone H2A/H2B. AID 2629. inhibition, % (test concentration not listed). 0.6% of 320,000 active. cell-free LANA-H2A/H2B peptide, fluorescence polarization; in the data active means inhibition mostly above about 10%, no sharp cut-off; inactive means mostly below about 6.7%
# procasp3 activ = activators of human procaspase-3; P42574; recombinant procaspase-3 D3A, Ac-DEVD-pNA absorbance 405 nm; activation, % at 8.5 µM; 0.11% of 330,000 active;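 active means activation above the mean of all tested compounds plus 3 SD, cut at about 21% in these data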;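 further: 0% = DMSO alone and 100% = DMSO wells spiked with extra 5 µM PC-3 D3A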
# Target sequence (P42574 whole entry D9A/D28A/D175A): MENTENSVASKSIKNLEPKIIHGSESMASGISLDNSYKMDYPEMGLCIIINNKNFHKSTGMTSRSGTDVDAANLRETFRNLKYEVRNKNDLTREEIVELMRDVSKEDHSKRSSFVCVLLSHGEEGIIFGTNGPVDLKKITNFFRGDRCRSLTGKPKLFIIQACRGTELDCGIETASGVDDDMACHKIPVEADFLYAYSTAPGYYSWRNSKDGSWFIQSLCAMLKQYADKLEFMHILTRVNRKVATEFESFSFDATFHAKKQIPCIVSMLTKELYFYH
#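 Technique: 405 nm absorbance of p-nitroaniline, reads at 0 and 120 min; Test system: Procaspase-3 D3A mutant; Incubation: 1 h enzyme-compound preincubation, then 2 h substrate reaction, 25 °C; Repeats: singlicate, each compound tested once; Benchmarks: low control DMSO wells, high control DMSO plus 5 µM PC-3 D3A.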
# proCasp7 act = counter-screen: procaspase-7 (human) activation; P55210; recombinant procaspase-7, Ac-DEVD-pNA absorbance 405 nm; D23A/D198A/D206A triple mutant, cannot self-cleave; scale: DMSO 0, 5 µM enzyme 100; activation, % at 8.5 µM; 0.093% of 330,000 active;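 active means percent activation above the screen-wide mean plus 3 SD, cut at about 25% in these data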
#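 Replicates: singlicate. Assay system: Procaspase-7 triple mutant (PC-7 D3A). Signal: 405 nm absorbance of p-nitroaniline. Times: 1 h preincubation, 2 h reaction. Buffer or medium: Zinc-free HEPES pH 7.4 with 300 mM NaCl, 0.01% Triton X-100. Also added: DEVD-pNA substrate. Benchmarks: DMSO wells as 0%, DMSO with 5 µM added PC-7 as 100%.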
# Yeast superoxide = lowers age-related superoxide in aged yeast cells | S. cerevisiae aged cells, superoxide DHE fluorescence; hits give low values | superoxide response (% of plate mean), % at 10 µM | 0.18% of 330,000 active | AID 2690;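 active means superoxide response under a set limit, about three screen SD below normal, cut at about 65% in these data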;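 further: yeast aged for seven days with compound at 30 °C before DHE staining; 100% = average MFI of all compound-treated wells on the plate with controls excluded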
# ASAP1 GAP inh = inhibitors of human ASAP1 ArfGAP activity. Q9ULH1. ASAP1-stimulated ARF1 GTP hydrolysis, GDP FP detection. inhibition, % at 16.5 µM. 0.19% of 360,000 active; in the data active means inhibition above about 25%;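 further: 0% = vehicle with enzyme and substrate and 100% = no enzyme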
# ARFGAP1 inhibitor = inhibitors of rat ARFGAP1. Arfgap1-stimulated ARF1 GTP hydrolysis, GDP FP detection. inhibition, % at 16.5 µM. 0.26% of 360,000 active;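 active means inhibition above a per-plate limit, mean inhibition of low control wells plus 3 SD, cut at about 25% in these data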;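 further: 0% = DMSO wells with enzyme and 100% = wells lacking Arfgap1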
# Target sequence (Q62848 1-136 limits assumed): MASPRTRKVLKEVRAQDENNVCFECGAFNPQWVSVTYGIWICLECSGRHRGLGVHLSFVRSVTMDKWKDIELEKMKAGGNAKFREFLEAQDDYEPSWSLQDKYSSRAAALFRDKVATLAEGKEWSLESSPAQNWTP
#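 Assay system: purified rat His6-Arfgap1 residues 1-136 (GAP domain); Reagent: human Δ17 ARF1 bound to GTP; Dosing: 16.5 µM single point, 1.26% DMSO; Times: GTP hydrolysis reaction 2 h at 25 °C; Signal: FP, GDP Alexa 633 tracer displaced from anti-GDP antibody, 620/688 nm; Measure: % inhibition from polarization.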
# ASAP1 inh confirm = ASAP1 inhibition confirmed. AID 624431. inhibition, % at 16.5 µM. ASAP1-stimulated Arf1 GTPase, GDP fluorescence polarization. 37% of 620 active. shares compounds with ASAP1 GAP inh;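 active means mean inhibition over triplicates exceeds the hit threshold derived for the earlier primary screening run, cut at about 25% in these data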
# The depositor's hits bear a star; . = no result given. The list is not random: actives were taken first. Their share in the collection is about 1.2%.
SMILES,LANA-H2B inh,procasp3 activ,proCasp7 act,Yeast superoxide,ASAP1 GAP inh,ARFGAP1 inhibitor,ASAP1 inh confirm
O=C(CCN(NC(=O)c1ccccc1)C1=NS(=O)(=O)c2ccccc21)NC1CCCCC1,-1,-4,9,108,1,-3,.
C[C@H]1C=C(C(=O)NCc2ccccc2)O[C@@H](OCc2ccc(CO)cc2)C1,0,-8,-9,100,5,11,.
CN(Cc1cccc(Cl)c1Cl)C(=O)CCNC(=O)c1ccco1,1,1,0,119,29*,-4,1
COc1ccc(C(=O)/C=C/c2ccc(OC3CSC3)cc2)cc1OC,-3,0,-7,102,8,7,.
CC(C)NC(=O)c1ccc(-c2ccc(F)c(F)c2)c2ccoc12,.,.,.,.,5,-3,.
O=C(O)c1cccc(-n2nc(-c3ccc(Cl)c([N+](=O)[O-])c3)c3ccccc3c2=O)c1,2,1,2,97,8,-6,.
COc1cc(N)c2ncccc2c1Br,.,.,.,.,28*,15,11
CCCNC(=O)C1(C)CCN(C(=O)c2cccnc2Oc2ccccc2)C1 (stereo not drawn),.,.,.,.,0,-8,.
O=c1c2ccccc2nc(/C=C/c2c[nH]c3ccccc23)n1CCO,-3,4,4,83,0,10,.
COc1ccc(S(=O)(=O)/N=C2\C=C(Nc3ccc(O)cc3)C(=O)c3ccccc32)cc1,-1,-5,-3,121,38*,20,25*
CCCNC(=O)C1(C)CCN(Cc2ccc(-n3ccnc3)cc2)C1 (stereo not drawn),.,.,.,.,26*,3,2
COc1ccc(N/N=C(\C#N)C(=N)SCc2ccccc2)cc1,.,.,.,.,26*,5,1
CC(C)(C)n1nnnc1C(c1ccccc1)N1CCN(c2ccccn2)CC1 (stereo not drawn),.,.,.,.,-3,-2,.
CCCCN1CC(COc2ccc(OC)cc2)OCCS1(=O)=O (stereo not drawn),.,.,.,.,3,-2,.
CC(=O)c1ccc(S(=O)(=O)NCC(=O)N2CCN(C/C=C/c3ccccc3)CC2)cc1,0,-2,-4,102,28*,-3,1
C[C@@H]1OC(C2CCCCC2)N(C)[C@H]2C[C@H]3c4[nH]c5c(-c6ccccc6)cccc5c4CCN3C(=O)[C@@H]12 (stereo partly drawn),.,.,.,.,3,-7,.
CCOC(=O)c1cnc(-c2ccccc2)nc1C(F)(F)F,3,7,-1,108,4,11,.
CCCCOCCCNC(=O)C[C@@H]1C[C@@]2(C(=O)OC)CC(C)(C)CC=C2N(Cc2ccc3c(c2)OCO3)C1=O,.,.,.,.,9,11,.
CC1(C)Cc2c(C#N)c(N)n(-c3ccccc3)c(=S)c2CO1,4,-13,9,102,-3,-5,.
CC1OC(Nc2cccc3ccccc23)C(O)C(O)C1O (stereo not drawn),-3,-6,-18,108,26*,9,4
CCC(=O)NC(c1cccs1)c1cc([N+](=O)[O-])c2cccnc2c1OC (stereo not drawn),.,.,.,.,43*,23,13
O=C1C(=C(I)I)c2ccccc2-c2ccccc21,.,.,.,.,38*,-9,-14
COc1ccc2c(c1OC)C(=O)OC2CC(=O)c1ccc(O)c(O)c1 (stereo not drawn),0,21,20,75,144*,-10,-1
CC1(C)Cc2c(c(-c3ccco3)nc3sc4c(NCCO)ncnc4c23)CO1,0,5,-1,101,30*,-7,1
Clc1ncccc1-c1nc2ccccc2s1,-1,3,5,97,2,13,.
SMILES,LANA-H2B inh,procasp3 activ,proCasp7 act,Yeast superoxide,ASAP1 GAP inh,ARFGAP1 inhibitor,ASAP1 inh confirm
C=CCn1c(-c2cccc3ccccc23)n[nH]c1=S,0,1,-14,89,52*,5,-3
CN(C)c1ccc(C(=O)c2ccc(O)cc2O)cc1,8,-25,-70,87,5,-7,.
O=C1NC(=S)S/C1=C\C=C\c1ccc([N+](=O)[O-])o1,.,.,.,.,29*,8,11
COc1ccc(OC)c(C2SCCN2S(=O)(=O)c2cccc(C(F)(F)F)c2)c1 (stereo not drawn),-1,-1,-2,89,25*,1,8
CC1(C(=O)Nc2ccc3c(c2)OCO3)CCN1C(=O)Cc1ccc(-c2ccccc2)cc1 (stereo not drawn),.,.,.,.,2,1,.
CC(C)(C)c1ccc(C(=O)Nc2cccc([N+](=O)[O-])c2)cc1,-1,4,5,80,-7,3,.
CC(=O)NCCn1ccc2ccccc21,-1,-3,2,99,27*,9,6
CCOc1cc2c(C#N)c(N(CC)CC)nc(N)c2c(N)n1,-7,-16,-8,92,33*,20,9
CCCCOC(=O)Sc1nc2ccccc2o1,0,-4,-5,93,25*,-1,-1
CC(Sc1ccsc1[N+](=O)[O-])C(=O)NCc1ccccc1 (stereo not drawn),22*,0,4,132,25*,8,3
Cc1ccc(S(=O)(=O)N(C)Cc2ccc(C(=O)N/N=C/c3ccc(OC(F)F)cc3OC(F)F)cc2)cc1,-4,2,4,99,6,6,.
NC(Cc1ccc(C(F)(F)F)cc1)c1csc(Nc2ccc(C(=O)NCc3ccco3)cn2)n1 (stereo not drawn),.,.,.,.,28*,12,13
CC(C)(C)OC(=O)NN1CC(=O)N2[C@@H](Cc3c([nH]c4ccccc34)C2(C)C)C1=O,-2,5,4,107,-8,14,.
C[n+]1cccc(C(=O)[O-])c1,-1,2,-5,103,-14,0,.
C/C(Cl)=C\CSc1nnc2n(N)c(=O)c3ccccc3n12,-4,-2,0,92,5,-4,.
COc1ccc(C(=O)Nc2cccc(-c3cc4ccccc4oc3=O)c2)cc1[N+](=O)[O-],0,8,-3,130,27*,24,72*
CCCCNC(=O)NC(C(=O)OC)C12CC3CC(CC(C3)C1)C2 (stereo not drawn),-8,4,-11,101,30*,13,-4

# Screens from PubChem BioAssay.
